Screens: PubChem, several laboratories
NALP1 inh: inhibitors of NALP1 inflammasome in yeast; S. cerevisiae NALP1/ASC/caspase-1 growth, X-gal OD620, 72 h; inhibition, % at 10 µM; hit rate 0.61% among 280,000; AID 2071; in the data active = inhibition mostly above about 24%, no sharp cut-off; inactive = mostly below about 32%
Lmaj promast: reduces viability of Leishmania major promastigotes | resazurin fluorescence viability | inhibition, % at 10 µM | hit rate 9% among 200,000; in the data active = inhibition above about 50%;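 also: promastigotes grown with compound for 44 hours at 28 °C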
NLRP3 yeast inh: inhibitors of NALP3 inflammasome in yeast; Yeast reconstituted NLRP3/ASC/caspase-1, beta-gal luminescence, 24 h; inhibition, % at 10 µM; hit rate 0.39% among 330,000;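 active = inhibition of 50% or more; inactive = inhibition below 50%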
Calb FLC: affects C. albicans growth with fluconazole; C. albicans CaCi-2 + fluconazole, Alamar Blue growth, 48 h; growth inhibition, % (no concentration beside the values); hit rate 0.57% among 300,000;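 active = growth inhibition above about 58% in most replicates, limit read from the data, passing the limit was not always enough; inconclusive = exactly half the replicates above a set limit; inactive = most replicates below a set limit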;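 also: all wells also contain fluconazole at 8 µg/ml as a sub-toxic cotreatment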
T cruzi repl: blocks replication of Trypanosoma cruzi; inhibition, % (no concentration beside the values); T. cruzi beta-gal in NIH3T3, luminescence, 90 h; AID 1885; hit rate 1.4% among 300,000;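 active = mean inhibition across valid replicates above about 55%, limit read from the data; inconclusive = mean below that limit but half or more replicates reach it; inactive = mean below it, under half of replicates reach it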;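 also: signal also drops with host cell toxicity which is not excluded here; higher percent means less beta-gal luminescence so fewer parasites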
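System: mouse NIH/3T3 fibroblasts infected with β-gal-expressing T. cruzi Tulahuen C4 / Input: NIH/3T3 cells, 5,000 per well / Buffer or medium: Low-serum DMEM with 2% FBS / Probe or stimulus: 5000 reporter trypomastigotes per well / Schedule: ≥90 h infection period, 3 h prior cell attachment / Measured by: GalScreen luminescence, 60 min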
PolyA inhibitor: blocks polyadenylation in yeast reporter cells; S. cerevisiae SKY197-pL101 polyadenylation reporter, beta-gal luminescence; efflux-impaired pdr1/pdr3 knockout yeast; score 100 = 6 SD above DMSO; activity score, % at 12 µM; hit rate 0.02% among 300,000; AID 1875;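 active = lowest replicate activity score at least 50, where 100 means six control SD above control mean; inconclusive = lowest score under 50 but half or more replicates reach 50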;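 also: yeast exposed to compound for 9 h at 30 °C; higher score means more reporter readthrough which indicates perturbed polyadenylation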
Of the large screens only hits and unclear results are named; the others gave an inactive call. The sample as a whole holds a higher share of hits than the screen did.

Cc1nc2cc(-c3cccc(F)c3)nn2c(C)c1CCC(=O)NC(C)c1ccc2c(c1)OCCO2 (configuration not stated)	Lmaj promast 97
Cc1noc(C)c1S(=O)(=O)N1CCC(C(=O)N2CCN(c3ccccc3Cl)CC2)CC1	Lmaj promast 96.5
CNCCCOc1cccc(Oc2ccccc2)c1	Lmaj promast 99.3, T cruzi repl 60.2
O=C(Nc1ccccc1Cl)c1ccc2nc(N3CCOCC3)sc2c1	none (no result: Lmaj promast)
Cc1[nH]nc2c1C(c1ccc(-c3ccccc3C#N)o1)C(C#N)=C(N)O2 (configuration not stated)	Lmaj promast 100
C/C(=N\NC(=O)CCCNc1ccccc1)c1ccncc1	none
NC(=O)C1CCN(C2=C(Cl)C(=O)c3ccccc3C2=O)CC1	Lmaj promast 98.9, T cruzi repl 59.0
COC(=O)c1ccc(NC(=O)CNCc2ccncc2)cc1	Lmaj promast 56
CC(C)C(=O)N1CCN(c2ccc([N+](=O)[O-])cc2Cl)CC1	Lmaj promast 50
Cc1noc(C)c1CSCC(=O)OCc1nc2ccccc2c(=O)n1CC#N	none
Cc1c(C(=O)OCC(C)(C)CN(C)C)oc2ccccc12	none
Cc1[nH]c2ccccc2c1NC(=O)CN1CCN(C(=O)c2ccco2)CC1	NALP1 inh 42 (no result: Lmaj promast)
Cc1cc(C(=O)N/N=C/c2cc(Br)ccc2OC(=O)c2ccc(Br)cc2)n[nH]1	Lmaj promast 98
O=C(Nc1nnc(-c2cccnc2)o1)c1cccc(Cl)c1	Lmaj promast 55
CCc1ccc(CN2CCCC(CNC(=O)c3cc(OC)cc(OC)c3)C2)cc1 (configuration not stated)	none (no result: Lmaj promast)
O=c1c2ccccc2oc2cc(C#CC3(O)CCCCC3)ccc12	none (no result: NALP1 inh, Lmaj promast)
N#Cc1c(SCC(=O)Nc2nncs2)sc2c(O)cc(=O)[nH]c12	none (no result: Lmaj promast)
CC(NC(=O)Nc1ccccc1)C(c1ccccc1)N1CCOCC1 (configuration not stated)	Lmaj promast 52.2
COc1cnc(-c2ccccn2)nc1Sc1ccc(C)cc1	Lmaj promast 100.4
Cc1ccc(Cn2ncc3c(N4CCN(c5ccc(C)cc5)CC4)ncnc32)cc1	none
Cc1noc(/C=C/N(C)C)c1S(=O)(=O)N1CCCC(C(=O)NC2CCCCC2)C1 (configuration not stated)	T cruzi repl 61.8
COc1ccccc1OCCn1cc(/C=C(\C#N)C(=O)NCc2cccs2)c2ccccc21	Lmaj promast 94.2
O=C(CNC(=O)c1ccc(Br)o1)NCC1COc2ccccc2O1 (configuration not stated)	none (no result: NALP1 inh, Lmaj promast, Calb FLC, T cruzi repl, PolyA inhibitor)
O=C(CSc1nnnn1C1CCCCC1)Nc1ccccc1N1CCOCC1	Lmaj promast 60
COc1cc2c(cc1OC)C(c1ccc(-c3ccc(Cl)c(Cl)c3)o1)=NCC2	Lmaj promast 71
Fc1ccc(CSc2ccc3nnc(-c4cccnc4)n3n2)cc1	Lmaj promast 66
COc1ccc(-c2nnc(NC(=O)c3ccccc3[N+](=O)[O-])s2)c(OC)c1	none (no result: Lmaj promast)
CCOc1ccccc1NCc1cc(=O)oc2cc(C)c(O)cc12	none (no result: Lmaj promast)
NC(=O)c1ccc(NC(=O)COC(=O)c2cccc(Oc3ccccc3)c2)cc1	none
Fc1ccccc1-c1csc(=Nc2cccnc2)n1CC1CCCO1 (configuration not stated)	none
COc1cc(/C=N/Nc2ccc3ccccc3c2)ccc1OC(=O)c1ccco1	Lmaj promast 88
COc1ccc(C2C=C(c3ccc(C)c(C)c3)Nc3ncnn32)c(OC)c1OC (configuration not stated)	Lmaj promast 79.9 (no result: NLRP3 yeast inh)
CCCOc1ccc(CNCCCOCC)cc1OC	Lmaj promast 70, T cruzi repl 63
COc1ccc(-c2cc(C(=O)N(C)CC(=O)Nc3cccc(F)c3)c3ccccc3n2)cc1	none (no result: NALP1 inh, Lmaj promast)
Cc1sc2ncnc(N3CCC(C(=O)Nc4nc(-c5cccs5)cs4)CC3)c2c1C	T cruzi repl 64 (no result: NALP1 inh, Lmaj promast)
Clc1ccc(Sc2ccc(/C=N/n3cnnc3)o2)cc1	Lmaj promast 66
Cc1ccc2cc(CCNS(=O)(=O)c3ccc(Br)cc3)c(=O)[nH]c2c1C	none (no result: Lmaj promast)
N#C/C(=C/c1ccc(CNS(=O)(=O)c2ccccc2)o1)C(=O)NCc1ccccc1	none
COc1ccc2c(=O)c3c(=O)n(Cc4ccco4)c(-c4cc(OC)c(OC)c(OC)c4)nc3oc2c1	Lmaj promast 67
O=C(NCc1cc(C(F)(F)F)cc(C(F)(F)F)c1)C1CC(c2ccccc2[N+](=O)[O-])=NO1 (configuration not stated)	Lmaj promast 87.8
Cn1cc(C(=O)N/N=C/C(Br)=C/c2ccccc2)ccc1=O	Lmaj promast 62.0
CC1=CC(C)(C)N(S(=O)(=O)c2ccc(C)cc2)c2ccc(C)cc21	Lmaj promast 100
COc1cccc(N(CC(=O)Nc2ccc3c(c2)OCO3)S(=O)(=O)c2ccccc2)c1	none
Nc1c(C(=O)NCc2ccccc2)c2nc3ccccc3nc2n1CCCN1CCOCC1	none
O=C(Nc1ccc(-c2csc(-c3ccccc3)n2)cc1)c1ccccc1Cl	T cruzi repl 61.9
CC(O)(CS(=O)(=O)Cc1ccc(Cl)cc1)C(=O)Nc1cccc(C(F)(F)F)c1 (configuration not stated)	none
CN(C)S(=O)(=O)Oc1cccc(C(=O)Nc2ccc([N+](=O)[O-])cc2)c1	none
CCOC(=O)C1CCN(Cc2ccc(O)c(OC)c2)CC1	Lmaj promast 84.5
COC(=O)c1cccc(NS(=O)(=O)c2cccs2)c1C	none (no result: NLRP3 yeast inh)
N#Cc1cc2c(cc1NC(=O)CCn1cnnn1)OCO2	NALP1 inh 36 (no result: Lmaj promast)
O=C(Cc1ccc(F)cc1)NCCc1cnc[nH]1	none (no result: Lmaj promast)
Cc1nc([N+](=O)[O-])c(Br)n1Cc1ccccc1	none (no result: Lmaj promast)
O=C(Cc1cccs1)Nc1cc(SCCO)cc([N+](=O)[O-])c1	none
O=C(CN1C(=O)NC2(CCCC2)C1=O)OCc1cccc(Br)c1	none (no result: NALP1 inh, Lmaj promast, Calb FLC, T cruzi repl, PolyA inhibitor)
O=S(=O)(N/N=C\C=C\c1ccccc1)c1ccc(Cl)cc1	Lmaj promast 92.2
N#CC1=C(N)N(c2ccccc2)C(c2cccc([N+](=O)[O-])c2)C1(C#N)C#N (configuration not stated)	Lmaj promast 54
CCN(CC)S(=O)(=O)c1ccc(N2CCOCC2)c(NC(=O)C2CC2)c1	none (no result: NALP1 inh, Lmaj promast)
COc1ccc(-c2cn3cccnc3n2)cc1F	Lmaj promast 80
O=C(Nc1ccccc1N1CCN(C(=O)c2ccc(Cl)cc2)CC1)c1cccc([N+](=O)[O-])c1	T cruzi repl 55 (no result: Lmaj promast)
Fc1ccccc1OCCCCCN1CCCC1	Lmaj promast 72
